Assay outcomes (PubChem)
DTT redox prof = compounds producing H2O2 with reducing agent – biochemical, NIH compound library profiling, artefact control for MLSCN library redox annotation, primary screen; AID 878; DTT-dependent redox cycling H2O2, phenol red/HRP absorbance; 100% = 100 µM peroxide control, 0% = buffer; activation, % at 10 µM; actives 0.03% (n = 200,000);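 active = activation of at least 50% relative to the plate's high and low controls in the primary single-dose screen; inactive = activation below 50%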;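 note: compound incubated with DTT at 0.8 mM final as the reducing agent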
PERK inhibitor = human PERK inhibition, primary cell-based screen; CHO PERK-DD fusion, SEAP luminescence translation reporter; Q9NZJ5; AID 1416; inhibition, % at 5.6 µM; actives 0.17% (n = 220,000);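 active = inhibition above the mean inhibition of all tested compounds plus 3 SD, set separately per screening campaign, cut at about 2.9% in these data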;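 note: PERK kinase domain activated by AP20187 dimerizer at 100 nM; 0% = DMSO with dimerizer and 100% = rapamycin at 8.4 µM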
TNAP act hi DEA = increases human TNAP activity under high phosphate acceptor concentration; P05186; purified TNAP, CDP-star luminescence, 1 M DEA, 30 min; stronger effect = higher value; 0 = EDTA background, 1 = DMSO-only activity; activation factor at 20 µM; 200,000 tested, under 10 active; AID 1136;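 active = activation factor at least 2 at 20 µM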
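Test system – human TNAP · Doses – 20 µM single point · Incubation – 30 min, room temperature · Signal – luminescent substrate turnover signal · Read-out basis – activation factor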
TNAP inh noacc = blocks human TNAP activity with no phosphate acceptor present | purified TNAP, CDP-star luminescence, 30 min | inhibition, % at 20 µM | actives 0.26% (n = 200,000) | AID 1012;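 active = tissue-nonspecific alkaline phosphatase inhibition above about 50% at 20 µM in the single-dose screen, limit read from the data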;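 note: 0% = DMSO negative control and 100% = EDTA positive control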
TNAP inh hiacc = TNAP (human) inhibition, high acceptor; P05186; purified TNAP, CDP-star luminescence, 1 M DEA; inhibition, % at 20 µM; actives 0.03% (n = 200,000);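 active = over 50% inhibition of tissue-nonspecific alkaline phosphatase at 20 µM in the single-dose screen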;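 note: plate controls were DMSO wells for no effect and EDTA-quenched wells as full inhibition for full effect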
p97 inhibitor = human p97 ATPase inhibition; inhibition, % at 8 µM; actives 0.42% (n = 220,000); recombinant p97 ATPase, Kinase-Glo ATP luminescence, 3 h; P55072; in the data active = inhibition above about 15%;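 note: 0% = DMSO vehicle and 100% = wells lacking enzyme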
p97 confirm = confirmation of human p97 ATPase inhibitors; shares compounds with p97 inhibitor; recombinant p97 ATPase, Kinase-Glo ATP luminescence; inhibition, % at 8 µM; actives 44% (n = 760); AID 1517;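 active = percent inhibition of p97 ATPase above a set limit, the primary screen's mean plus 3 SD, cut at about 15% in these data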;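 note: 0% = DMSO wells and 100% = wells lacking p97 protein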
The depositor's hits bear a star; . = no result shown. Sampled rows, rich in hits. Any-hit rate of the full collection: about 0.86%.

SMILES	DTT redox prof	PERK inhibitor	TNAP act hi DEA	TNAP inh noacc	TNAP inh hiacc	p97 inhibitor	p97 confirm
Cc1ccccc1OCCc1c(C)[nH]c(=S)[nH]c1=O	3	0	1	-5	-4	-1	.
CC1CCc2cc(F)ccc2N1C(=O)CN1C(=O)c2ccccc2C1=O (stereo not given)	1	-1	1.1	-11	-6	-5	.
O=[n+]1c2c(n([O-])c3cc(Br)ccc31)CCCC2	0	0	1	-2	2	2	.
Cc1csc(NC(=O)CSc2nnc(NC(=O)COc3ccc(Cl)cc3)s2)n1	0	0	1	3	-5	6	.
Cc1cc(C)nc(NS(=O)(=O)c2ccc(N/C=C/C(=O)c3ccc(Cl)c(Cl)c3)cc2)n1	0	0	1	-10	3	0	.
O=C1N(Cc2cccnc2)C[C@@H]2C[C@@H](c3ccc4nsnc4c3)N3CCC[C@@]123	1	0	1	-7	-4	2	.
O=C1/C(=C/c2ccco2)SC(=S)N1c1cccnc1	.	1	.	.	.	18*	14
C(=N\Nc1nc(N2CCOCC2)nc(N2CCOCC2)n1)/c1ccco1	6	0	1	-13	-5	18*	9
COc1cc(/C=C2\C(=O)N(c3ccccc3)N=C2C)ccc1Oc1ccc([N+](=O)[O-])cc1[N+](=O)[O-]	0	0	1	-27	0	18*	9
Cc1cccc(NC(=O)C2C(c3ccccc3)C2(Cl)Cl)c1 (stereo not given)	0	0	1.1	-18	-7	19*	37*
COc1ccc(CC(=O)NCc2n[nH]c(=S)n2-c2ccccc2OC)cc1	0	0	1	4	-5	9	.
O=C(N/N=C/c1cccs1)c1cc(-c2ccc3ccccc3c2)n[nH]1	2	0	1	35	3	5	.
COc1ccc(Nc2nc(-c3ccccc3)nc3ccccc23)cc1S(=O)(=O)N1CCOCC1	.	1	.	.	.	16*	13
C(=C\c1ccccc1)/CNn1cnnc1	0	1	1	-11	-4	5	.
COc1ccc(CCC(=O)NC(C)C)cc1	0	1	1.1	-7	-6	4	.
O=C(/C=C/c1ccco1)Nc1cccc(C(=O)Nc2ccccc2C(=O)O)c1	.	2	.	.	.	46*	30*
COc1ccc(-c2ncncc2-c2csc(C)n2)c(O)c1OC	0	1	1	4	-1	7	.
O=C(N/N=C/c1c[nH]c2ccccc12)c1cc(-c2ccc(-c3ccccc3)cc2)n[nH]1	-4	0	1	3	-2	17*	11
O=C(C1CCN(C2CCN(C/C=C/c3ccccc3)CC2)CC1)N1CCOCC1	0	1	1	-5	-2	-1	.
O=C(Nc1ccc(Br)c2ccccc12)c1ccc2ccccc2c1O	.	1	.	.	.	19*	24*
COc1ccc(C2NCCc3c2[nH]c2ccccc32)cc1CSc1nc2ccccc2s1 (stereo not given)	0	0	1.1	-9	-6	11	.
O=C(CSc1ccsc1[N+](=O)[O-])N1CCN(c2ccccn2)CC1	0	0	1.1	-9	-6	18*	8
Fc1ccccc1-c1nc(NCc2ccco2)c2ccccc2n1	0	1	1	-6	1	22*	28*
O=[N+]([O-])c1cccc(/C=N/n2c(-c3cccnc3)n[nH]c2=S)c1	1	0	1	13	-4	6	.
COc1ccc(CCNC(=O)C2CCC(=O)N2CCc2ccccc2)cc1OC (stereo not given)	0	0	1	-13	-1	-3	.
SMILES	DTT redox prof	PERK inhibitor	TNAP act hi DEA	TNAP inh noacc	TNAP inh hiacc	p97 inhibitor	p97 confirm
CCN(CC)S(=O)(=O)c1cccc(NC(=O)c2cc(-c3cccs3)nn2-c2ccccc2)c1	1	-1	1	-23	-2	-1	.
CCCC(C(=O)NC1CCCC1)N(CCCN1CCOCC1)C(=O)c1snc(C(N)=O)c1N (stereo not given)	0	0	1	-6	-1	16*	5
CCOC(=O)CNC(=O)c1ccc2[nH]c3ccccc3c2c1	0	0	1	-2	-3	15*	11
CN(C(=S)Nc1cccnc1)c1ccc(O)cc1	0	1	1	-4	-4	18*	7
CCn1nc(CC(=O)Nc2nnc(CC(=O)N3CCOCC3)s2)c2ccccc2c1=O	2	1	1	-6	-2	20*	8
CC(O)CNc1nc2ccccc2n1CC(=O)NCCc1ccc(Cl)cc1 (stereo not given)	0	0	1	-6	-4	2	.
CCOc1ccc(N2C(=O)CC(NC3CCCCNC3=O)C2=O)cc1 (stereo not given)	1	1	1	-11	-5	4	.
COc1ccc(N2CC(C(=O)N/N=C/c3ccc([N+](=O)[O-])cc3)CC2=O)cc1 (stereo not given)	0	1	1	-5	2	4	.
CC(=O)OC1CSC2c3ccccc3C(=O)N2Cc2sccc21 (stereo not given)	-1	0	1	-4	-1	-2	.
COc1ccc(S(C)(=O)=O)cc1S(C)(=O)=O	2	1	1	-7	-4	11	.
COC(=O)c1ccccc1S(=O)(=O)N1CCn2cccc2C1C (stereo not given)	-1	0	1	-12	-2	-2	.
Cc1ccc(SCCC(=O)Nc2ccc(Br)c(C)c2)cc1	0	1	1.1	-14	-8	-4	.
O=C1NN(c2ccc(F)c(Cl)c2)C(=O)/C1=C\c1cccc(OC(=O)c2cccs2)c1	1	1	1	-3	-4	16*	15
Oc1cccc(NC(=S)N=Nc2c(O)[nH]c3ccc(Br)cc23)c1	.	0	.	.	.	25*	23*
Oc1ccc(-c2nc3ccccc3s2)c(O)c1	.	1	.	.	.	17*	13
CC[N+](C)(C)CCN(Cc1ccc(Cl)cc1)c1ccccn1	0	1	1	-9	-2	15*	3
Oc1nc(Nc2cccc(Cl)c2)sc1/C=C1\C=Nc2ccccc21	0	1	1	-25	-2	8	.
CCCCC(=O)Nc1ccc(NC(=S)NC(=O)CC)cc1OC	0	0	1	-6	-4	3	.
CC(C)(C)N1C(=O)Cc2c1nc(N)c1c(N)nc(N3CCCCC3CO)c(C#N)c21 (stereo not given)	2	0	0.9	2	9	28*	36*
NC(=O)CNC(=O)c1ccc(Cl)cc1	.	2	.	.	.	7	.
